The values that follow come from ChEMBL document CHEMBL4680154, “The optimization of xanthine derivatives leading to HBK001 hydrochloride as a potent dual ligand targeting DPP-IV and GPR119” (Eur J Med Chem, 2020).

The target of data set [1] is T1, Glucose-dependent insulinotropic receptor (Homo sapiens) (UniProt Q8TDV5).
T1 sequence (whole entry): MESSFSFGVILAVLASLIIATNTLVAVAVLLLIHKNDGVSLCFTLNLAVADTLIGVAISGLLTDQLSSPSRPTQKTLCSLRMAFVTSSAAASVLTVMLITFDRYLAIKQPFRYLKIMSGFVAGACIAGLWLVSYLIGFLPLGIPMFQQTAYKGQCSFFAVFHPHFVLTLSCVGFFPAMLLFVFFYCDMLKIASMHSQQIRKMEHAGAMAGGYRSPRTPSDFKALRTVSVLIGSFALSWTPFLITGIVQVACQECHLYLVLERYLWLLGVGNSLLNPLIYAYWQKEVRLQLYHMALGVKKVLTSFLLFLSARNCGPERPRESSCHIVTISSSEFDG
Put plainly: Agonist activity at CREB-LBD and Gal4-DBD fused recombinant human GPR119 expressed in HEK293 cells at 1 uM by firefly luciferase assay relative to AR231453. Type of data set: functional, cell-based. Put shortly: (§1)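 HEK293 cells transiently transfected with human GPR119, a Gal4-DBD/CREB-LBD fusion and a Gal4 UAS-driven luciferase reporter, then treated with compound (DMSO vehicle). Firefly luciferase luminescence read. Activation fold = compound/vehicle, expressed as percent of the AR231453 activation fold. EC50 obtained by curve fitting.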

Data set [2] has as its target T2, Glucose-dependent insulinotropic receptor (Homo sapiens, UniProt Q8TDV5).
T2 sequence (Q8TDV5 whole entry): T1 sequence (whole entry)
The data set can be described thus: Agonist activity at CREB-LBD and Gal4-DBD fused recombinant human GPR119 expressed in HEK293 cells by firefly luciferase assay. In kind it is functional, cell-based. The essentials:
as §1

In the next data set the target is DPP8/9 (Homo sapiens, UniProt Q6V1X1+Q86TI2). The data set can be described thus: Inhibition of recombinant human DPP8/9 expressed in Rosetta cells at 10 uM using Gly-Pro-p-nitroanilide as substrate incubated for 1 hr relative to control. The following applies: probe Gly-Pro-p-nitroanilide.
Data set [3] is described as follows: Metabolic stability in ICR/CD-1 mouse hepatocytes assessed as parent compound remaining incubated for 30 mins by LC-MS/MS analysis. In kind it is ADME, cell-based, Hepatocyte. The settings on record: read-out: Stabilty. Put shortly: (§2)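 Hepatocytes from male ICR/CD-1 mice, male Sprague-Dawley rats, or mixed human donors. Parent compound measured after 30 min incubation and normalised to the time-zero concentration.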

Data set [4] is described as follows: Metabolic stability in Sprague-Dawley rat hepatocytes assessed as parent compound remaining incubated for 30 mins by LC-MS/MS analysis. In kind it is ADME, cell-based, Hepatocyte. The following applies: read-out: Stabilty. The essentials:
as §2

Data set [5] in a line: Metabolic stability in human hepatocytes assessed as parent compound remaining incubated for 30 mins by LC-MS/MS analysis. In kind it is ADME, cell-based, Hepatocyte. The following applies: read-out: Stabilty. Put shortly:
as §2

In a further data set the test system is Vero. The data set can be described thus: Cytotoxicity against African green monkey Vero cells incubated for 48 hrs by MTT assay. The settings on record: Chlorocebus sabaeus.
The subject of a further data set is Mus musculus. Put plainly: Antidiabetic activity in ICR mouse assessed as reduction in blood glucose level at 30 mg/kg, po administered as single dose followed by oral glucose challenge measured after 30 mins by glucose oxidase method. In kind it is functional, organism-based. Put shortly: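 Overnight-fasted ICR mice given compound by oral gavage (vehicle distilled water) before a 2 g/kg oral glucose load. Tail-tip blood taken at 0, 30, 60 and 120 min; glucose measured by the glucose oxidase method. n = 10 per group, mean ± SEM.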

In brackets after ≈: the same amount, converted by molar mass. Activity calls are given as the source filed them. No cut-off for these calls is given here.

Broadly, the EC50 is the concentration giving half of the maximal effect. For `CC#CCn1c(N2CCC[C@@H](N)C2)nc2c1c(=O)n(CCCN1CCN(c3ncc(F)cn3)CC1)c(=O)n2C`, the Activity in data set [1] (filed as agonist) is 78%. Also, the EC50 in data set [2] was determined as 1410 nM.
For orientation: inhibition means the share of the control response that was lost under treatment. As for `CC#CCn1c(N2CCC[C@@H](N)C2)nc2c1c(=O)n(CCCN1CCN(c3nnc(-c4ccccc4)[nH]3)CC1)c(=O)n2C`, the inhibition at 1 h, 10 µM at DPP8/9 stood at 7.3%. Also, the Activity in data set [1] is 38%.
As for `CC#CCn1c(N2CCC[C@@H](N)C2)nc2c1c(=O)n(CCCN1CCN(c3ncc(CCC)cn3)CC1)c(=O)n2C`, the Activity in data set [1] (filed as agonist) turned out to be 84%. The EC50 in data set [2] turned out to be 1850 nM.
Take `CC#CCn1c(N2CCC[C@@H](N)C2)nc2c1c(=O)n(CCCN1CCN(c3nc(-c4ccccc4)ns3)CC1)c(=O)n2C`: on DPP8/9, the inhibition at 1 h, 10 µM was determined as 1.6%. In data set [1] (filed as agonist), the Activity is 81%. Moreover, the EC50 in data set [2] was 1930 nM.
With `CC#CCn1c(N2CCC[C@@H](N)C2)nc2c1c(=O)n(CCCN1CCN(c3ncc(C)cn3)CC1)c(=O)n2C`, the Activity in data set [1] (filed as agonist) is 60%. Besides, the EC50 in data set [2] was found to be 2560 nM.
Take `CC#CCn1c(N2CCC[C@@H](N)C2)nc2c1c(=O)n(CCCN1CCN(c3ncc(CC)cn3)CC1)c(=O)n2C`: the Activity in data set [1] (filed as agonist) was found to be 85%. In addition, in data set [2], the EC50 was 3990 nM.
As usually defined, the IC50 is the point on the concentration scale where inhibition reaches its midpoint. In the case of `CC#CCn1c(N2CCC[C@@H](N)C2)nc2c1c(=O)n(CCCN1CCC(c3nc(-c4ccccc4)c[nH]3)CC1)c(=O)n2C`, the inhibition at 1 h, 10 µM on DPP8/9 stood at 5.1%. In addition, in data set [1] (filed as agonist), the Activity was determined as 65%. Also, the EC50 in data set [2] stood at 600 nM. Further, the remaining at 0.5 h turned out to be 69.4% in data set [3], 21.7% in data set [4] and 84% in data set [5]. The molecule also displayed an IC50 in the data set with Vero of 35.2 µg/mL (≈ 60.3 µM).
Take `CC#CCn1c(N2CCC[C@@H](N)C2)nc2c1c(=O)n(CCCN1CCN(c3nc(-c4ccccc4)no3)CC1)c(=O)n2C`: the outcome in the data set on Mus musculus was Active. In data set [1] (filed as agonist), the Activity amounted to 58%.
For the molecule `CC#CCn1c(N2CCC[C@@H](N)C2)nc2c1c(=O)n(CCCN1CCC(c3ncc(-c4ccccc4)o3)CC1)c(=O)n2C`, the inhibition at 1 h, 10 µM at DPP8/9 is 3.3%. Besides, the Activity in data set [1] (filed as agonist) was 80%. Besides, the EC50 in data set [2] stood at 830 nM.
In the case of `CC#CCn1c(N2CCC[C@@H](N)C2)nc2c1c(=O)n(CCCN1CCN(c3ncc(C(F)(F)F)cn3)CC1)c(=O)n2C`, in data set [1] (filed as agonist), the Activity was 90%. Also, the EC50 in data set [2] was 4020 nM.
As for `CC#CCn1c(N2CCC[C@@H](N)C2)nc2c1c(=O)n(CCCN1CCN(c3noc(-c4ccccc4)n3)CC1)c(=O)n2C`, the Activity in data set [1] (filed as agonist) was determined as 89%. The EC50 in data set [2] is 1450 nM. Also, the results for the remaining at 0.5 h in data set [3], in data set [4] and in data set [5] were 24.2%, 25% and 82%, respectively. The molecule also gave an IC50 in the data set with Vero of 8.7 µg/mL (≈ 14.8 µM).
Turning to `CC#CCn1c(N2CCC[C@@H](N)C2)nc2c1c(=O)n(CCCN1CCC(c3nc(-c4ccccc4)cs3)CC1)c(=O)n2C`, the inhibition at 1 h, 10 µM on DPP8/9 turned out to be 2.2%. The Activity in data set [1] (filed as agonist) was determined as 83%. Further, the half-maximal effective concentration (EC50) in data set [2] was 3130 nM.
